High-throughput results from PubChem.
A selection: hits, their analogues and other compounds. The true share with any hit is near 6.7%.
CSC inhib – cancer stem cell inhibition. cancer stem cell-like cells viability, luminescence. inhibition, % at 7.5 µM. 1.1% of 300,000 active. AID 2717; in the data active = inhibition above about 75%; tested in HMLE shEcad cells
Beta cell apopt – beta cell apoptosis inhibition; protection from apoptosis, % (test concentration not listed); 0.8% of 300,000 active; AID 435005; INS-1E cytokine-induced death, ATP luminescence, 48 h; percent of positive-control rescue, neutral wells zero;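 active = Every replicate reaches about 75%, or at least half do and their mean reaches it too, limit read from the data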;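 also: 0% = cytokine-treated negative control wells and 100% = positive control rescue; higher means more ATP so stronger rescue from cytokine killing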
NR3A LBD binder – modulators (binders) of human NR3A ligand-binding domain | Tm shift relative to glycine control, % at 25 µM | NR3A LBD differential scanning fluorimetry, Tm shift; 0% = protein alone, 100% = glycine-bound protein | 2.5% of 340,000 active;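 active = melting temperature shift of at least 10% of the positive control shift, at one fixed dose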
PREPL inhibitor – inhibitors of human prolyl oligopeptidase-like enzyme PREPL; Q4J6C6; recombinant PREPL, fluorescence polarization activity-based probe; inhibition, % at 5.96 µM; 0.68% of 320,000 active; AID 2751; in the data active = inhibition above about 43%;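 also: 0% = enzyme with DMSO and 100% = wells lacking enzyme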
Target sequence (Q4J6C6 whole entry, looked up): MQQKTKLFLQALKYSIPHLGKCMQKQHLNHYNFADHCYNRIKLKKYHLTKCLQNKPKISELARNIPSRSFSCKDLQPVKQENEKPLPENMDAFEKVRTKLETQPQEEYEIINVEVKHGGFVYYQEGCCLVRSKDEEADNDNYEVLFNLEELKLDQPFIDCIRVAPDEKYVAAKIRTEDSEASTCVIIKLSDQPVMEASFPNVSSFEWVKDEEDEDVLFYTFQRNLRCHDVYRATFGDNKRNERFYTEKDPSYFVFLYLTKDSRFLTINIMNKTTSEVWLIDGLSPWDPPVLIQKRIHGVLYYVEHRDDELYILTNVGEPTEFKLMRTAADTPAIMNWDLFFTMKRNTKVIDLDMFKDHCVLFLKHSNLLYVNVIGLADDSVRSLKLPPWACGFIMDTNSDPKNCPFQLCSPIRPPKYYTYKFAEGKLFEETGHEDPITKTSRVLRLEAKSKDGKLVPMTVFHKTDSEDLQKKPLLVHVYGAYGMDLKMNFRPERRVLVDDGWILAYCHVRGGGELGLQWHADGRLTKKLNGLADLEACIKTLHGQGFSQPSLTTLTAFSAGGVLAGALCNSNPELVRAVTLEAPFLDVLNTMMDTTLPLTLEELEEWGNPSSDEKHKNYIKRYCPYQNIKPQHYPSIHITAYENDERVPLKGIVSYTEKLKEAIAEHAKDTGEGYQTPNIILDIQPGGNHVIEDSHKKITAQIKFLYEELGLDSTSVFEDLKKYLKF
CHOP inhibitor – blocks CHOP induction under ER stress; inhibition, % at 10 µM; 3.8% of 220,000 active; AID 2732; CHO-K1 CHOP-promoter luciferase, tunicamycin-induced, 15-18 h;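 active = compounds that reduced the stress-induced luciferase reporter signal by more than about 70% of percent inhibition, limit read from the data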;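 also: 0% = tunicamycin plus vehicle and 100% = wells without tunicamycin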
T cruzi inh – T. cruzi replication inhibition; T. cruzi beta-gal in NIH3T3, luminescence, 90 h; inhibition, % (concentration not given with the values); 1.4% of 300,000 active; AID 1885;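 active = mean inhibition across valid replicates above about 55%, limit read from the data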;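 also: signal also drops with host cell toxicity which is not excluded here; 0% = plate median of DMSO wells and 100% = zero luminescence signal; higher percent means less beta-gal luminescence so fewer parasites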
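Incubation – ≥90 h infection period, 3 h prior cell attachment · System – NIH/3T3 fibroblasts plus reporter T. cruzi · Doses – compound pinned at 50 nL/well, DMSO · Read-out basis – percent inhibition of parasite-derived β-gal signal · Signal – luminescent β-galactosidase signal after 60 min lysis · Also added – 5000 T. cruzi trypomastigotes/well · Medium – Low-serum DMEM with 2% FBS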
Numbers without * were called inactive.

How did Nc1nc2ccccc2n1/N=C/c1cccnc1 do in these assays?
Beta cell apopt: -10.7; NR3A LBD binder: 1.4; PREPL inhibitor: 0.1; CHOP inhibitor: 8.0; T cruzi inh: 7.9

How did CN1C(=O)[C@H]2[C@@H](/C=C/c3ccccc3)N3C(=O)CN(Cc4ccccn4)C(=O)[C@@]3(C)[C@H]2C1=O do in these assays?
CSC inhib: -5.6; Beta cell apopt: 3.4; NR3A LBD binder: -1.0; PREPL inhibitor: 2.2; T cruzi inh: -2.1

What do the screens show for `C=CCn1c(SCC(=O)c2ccc(O)c(O)c2)nnc1-c1cccc(OC)c1`?
CSC inhib: 19.8; Beta cell apopt: -8.4; NR3A LBD binder: -2.5; PREPL inhibitor: 15.7

Results for CCCN(CCC)CCCNC(=O)c1cc2c(=O)[nH]c3ccccc3c2n1C ?
CSC inhib: 4.8; Beta cell apopt: 3.1; NR3A LBD binder: -0.6; PREPL inhibitor: -34.4; CHOP inhibitor: -5.3; T cruzi inh: 14.4

How did C[C@@H]1CC[C@]2(C(=O)O[C@@H]3O[C@H](CO)[C@@H](O)[C@H](O)[C@H]3O)CC[C@]3(C)C(=CCC4[C@@]5(C)C[C@@H](O)[C@H](O)[C@@](C)(C(=O)O[C@@H]6[C@H](O)C[C@@]7(C)C(CC[C@]8(C)C7CC=C7[C@H]9[C@](C(=O)O[C@@H]%10O[C@H](CO)[C@@H](O)[C@H](O)[C@H]%10O)(CC[C@@H](C)[C@@]9(C)O)CC[C@]78C)[C@@]6(CO)C(=O)O)C5CC[C@]43C)[C@@H]2[C@]1(C)O (some centres undefined) do in these assays?
Beta cell apopt: -6.6; NR3A LBD binder: -0.5; PREPL inhibitor: 4.1

Results for CCOc1ccc(S(=O)(=O)N2CCCCC2)cc1NS(=O)(=O)c1cccs1 ?
Beta cell apopt: -5.6; NR3A LBD binder: 0.6; PREPL inhibitor: -2.9

Results for O=C(CNS(=O)(=O)c1ccc(Br)s1)N1CCC(N2CCCCC2)CC1 ?
CSC inhib: -11.7; Beta cell apopt: -2.2; NR3A LBD binder: 12.5*; PREPL inhibitor: 12.6; CHOP inhibitor: 20.6

What do the screens show for `O=C1C(=C(I)I)c2ccccc2-c2ccccc21`?
NR3A LBD binder: 1.3

How did COc1cc(N=Nc2ccc(C)cc2S(N)(=O)=O)c(C)cc1N do in these assays?
NR3A LBD binder: -2.4

What do the screens show for `CN1CCN(Cc2cccc(Oc3ccccc3)c2)CC1`?
CSC inhib: 24.9; Beta cell apopt: -4.1; NR3A LBD binder: 0.9; PREPL inhibitor: 2.5; CHOP inhibitor: 29.7; T cruzi inh: 48.7

Results for CC(C)CNC(=O)c1cccc(NC(=O)c2ccc(NC(=O)c3ccco3)cc2)c1 ?
CSC inhib: 3.4; Beta cell apopt: 4.3; NR3A LBD binder: 23.4*; PREPL inhibitor: 12.1; CHOP inhibitor: 22.9; T cruzi inh: -5.0

What do the screens show for `Cc1ccc(N2C(=O)C3C4C=CC(CC4)C3C2=O)c([N+](=O)[O-])c1` (centres undefined)?
CSC inhib: 3.2; Beta cell apopt: -4.1; NR3A LBD binder: 1.8; PREPL inhibitor: -6.0; T cruzi inh: 0.2

How did COc1ccccc1OCC(=O)N/N=C/C=C/c1ccc([N+](=O)[O-])o1 do in these assays?
CSC inhib: 5.6; Beta cell apopt: -9.3; NR3A LBD binder: -2.4; PREPL inhibitor: 10.8; CHOP inhibitor: 7.3; T cruzi inh: 57.7*

How did CCCCCCc1ccc(N2C[C@H](Cc3ccccc3)[C@@H](CC(=O)NCc3ccc(OC)cc3)C2=O)cc1 do in these assays?
CSC inhib: 63.6; Beta cell apopt: 99.8*; NR3A LBD binder: -4.7; PREPL inhibitor: -5.7; T cruzi inh: -7.9

What do the screens show for `O=C1CC(NS(=O)(=O)c2ccc([N+](=O)[O-])cc2)CN1c1cccc(F)c1` (centres undefined)?
CSC inhib: -19.5; NR3A LBD binder: 3.7; PREPL inhibitor: 5.9; T cruzi inh: 64.8*

How did CCc1cc2ccc(OC)cc2nc1SCC(=O)Nc1cc(C)on1 do in these assays?
CSC inhib: -5.5; Beta cell apopt: 18.2; NR3A LBD binder: 0.2; PREPL inhibitor: 5.4; CHOP inhibitor: 82.5*; T cruzi inh: 15.4

Results for Oc1ccc(CN2CCc3ccccc3C2)c2cccnc12 ?
CSC inhib: 60.5; Beta cell apopt: 112.5*; NR3A LBD binder: -2.7; PREPL inhibitor: 45.3*; CHOP inhibitor: 56.2; T cruzi inh: 56.6*

What do the screens show for `O=C(N/N=C/c1cn(Cc2ccccc2)c2ccccc12)c1ccncc1`?
CSC inhib: 5.9; Beta cell apopt: 2.9; NR3A LBD binder: -4.7; PREPL inhibitor: 31.0; CHOP inhibitor: 31.1; T cruzi inh: 2.4

How did CCCOc1cc(C)nc(-c2ccccc2O)n1 do in these assays?
CSC inhib: 1.4; Beta cell apopt: -17.0; NR3A LBD binder: 1.6; PREPL inhibitor: 15.3; CHOP inhibitor: 92.7*; T cruzi inh: 3.5

How did O=C(Oc1c(Cl)cc(Cl)c2cccnc12)c1ccco1 do in these assays?
CSC inhib: active; Beta cell apopt: 91.5*; NR3A LBD binder: -0.8; PREPL inhibitor: 26.4; CHOP inhibitor: 43.0; T cruzi inh: 68.1*

How did CC(C)Cn1c(N)c(C(=O)COC(=O)c2c(O)c(Cl)cc(Cl)c2Cl)c(=O)n(C)c1=O do in these assays?
Beta cell apopt: -0.2; NR3A LBD binder: 10.9*; PREPL inhibitor: 14.3

Results for COCCn1c(SCc2ccc(F)cc2)nc2ccccc2c1=O ?
CSC inhib: 8.9; Beta cell apopt: -0.9; NR3A LBD binder: 0.9; PREPL inhibitor: 6.2; T cruzi inh: 34.3

Results for COc1ccc(-c2csc(NC(=O)c3ccc(N4C(=O)CCC4=O)cc3)n2)cc1 ?
CSC inhib: -18.4; Beta cell apopt: -1.9; NR3A LBD binder: 0.5; PREPL inhibitor: -3.5; CHOP inhibitor: -21.0; T cruzi inh: -18.4

How did O=C(CCC1CCCN(C(=O)C2=CCCCC2)C1)N1CCN(c2ccccn2)CC1 (centres undefined) do in these assays?
CSC inhib: -19.0; Beta cell apopt: -5.2; NR3A LBD binder: -3.4; PREPL inhibitor: 12.6; CHOP inhibitor: 12.4; T cruzi inh: 18.8

Results for Cn1c2c(c(=O)n(C)c1=O)CN(CC1CCCO1)CN2 (centres undefined) ?
CSC inhib: -11.5; Beta cell apopt: -1.1; NR3A LBD binder: 1.5; PREPL inhibitor: 2.8; CHOP inhibitor: 73.0*; T cruzi inh: -4.9

Results for COc1ccccc1C(=O)NC(=S)Nc1ccc(N2CCCC2)cc1 ?
CSC inhib: -1.4; Beta cell apopt: 26.8; NR3A LBD binder: -3.7; PREPL inhibitor: 11.1; CHOP inhibitor: 13.8; T cruzi inh: 55.9*

How did CCCCNc1nc(N)nc(-c2cc(Cl)ccc2O)n1 do in these assays?
Beta cell apopt: -13.4; NR3A LBD binder: 18.2*; PREPL inhibitor: -1.3; CHOP inhibitor: 76.6*; T cruzi inh: 15.4

Results for Cc1ccc(NC(=O)Nc2ccc3c(c2)CCC3)cc1C ?
CSC inhib: 1.8; Beta cell apopt: -7.9; NR3A LBD binder: -6.5; PREPL inhibitor: 0.8; T cruzi inh: 0.4

Results for O=[N+]([O-])c1ccc(N=Nc2ncc[nH]2)cc1 ?
CSC inhib: 80.8*; Beta cell apopt: 54.5; NR3A LBD binder: -3.5; T cruzi inh: -25.5
